# Measurements pooled from the literature.
# Each line is one published result; the experiments were not run side by side.
# Route: oral
SMILES,species,sample,dose,setting,Tmax [h]
c1cnc2ccc(Nc3nc(NC4CC4)c4nc[nH]c4n3)cc2c1,human,plasma,100 mg/m²,patients,5.7
CNCC[C@H](Oc1cccc2ccccc12)c1cccs1,female human,plasma,30 mg,"multiple doses, once daily",4.7
CC(C)n1cc(C#N)c2cc(-n3cc(C(=O)O)cn3)ccc21,human,plasma,800 mg,"multiple doses, once daily, steady state",4
CS(=O)(=O)CCC#N,human,plasma,100 mg,"multiple doses, once daily",1
C=CC(=O)N(C)CCOc1c(N)ncnc1-c1cc(F)cc(NC(=O)c2ccc(C3CC3)cc2F)c1C,human,blood,600 mg,"single dose, healthy volunteers",1.02
CCO[C@H]1CCN(Cc2c(OC)cc(C)c3[nH]ccc23)[C@H](c2ccc(C(=O)O)cc2)C1,human,plasma,50 mg,"multiple doses, twice daily, patients",2
Cc1nc(NC(=O)N2CCC[C@H]2C(N)=O)sc1-c1ccnc(C(C)(C)C(F)(F)F)c1,human,plasma,180 mg,patients,2.46
CC(C)(C)N/[N+]([O-])=N/OC1CCN(c2ccc(C#N)cn2)CC1,male human,plasma,,"single dose, healthy volunteers",1 to 2
C#C[C@]1(COP(=O)(O)OP(=O)(O)OP(=O)(O)O)O[C@@H](n2cnc3c(N)nc(F)nc32)C[C@@H]1O,human,plasma,5 mg,single dose,9
CCc1nc2c(C)cc(N3CCN(CC(=O)N4CC(O)C4)CC3)cn2c1N(C)c1nc(-c2ccc(F)cc2)c(C#N)s1,human,plasma,600 mg,"single dose, fed, healthy volunteers",3.5
CC(C)[C@](O)(c1ccc2cc(OC(F)F)c(OC(F)F)cc2c1)c1c[nH]nn1,female human,plasma,600 mg,single dose,2.5
COc1cc(N2CCC(N3CCN(C)CC3)CC2)ccc1Nc1ncnc(Nc2ccccc2S(=O)(=O)C(C)C)n1,human,plasma,75 mg,"multiple doses, patients",3.32
C[C@@H](Nc1cc(F)cc(F)c1)c1cc(C(=O)N(C)C)cc2c(=O)cc(N3CCOCC3)oc12,human,plasma,360 mg,"single dose, patients",1.53
CC(C)(Sc1ccncc1-c1ccc(C#N)c2ccccc12)C(=O)O,male human,plasma,1 mg,"multiple doses, once daily",0.5
CC(C)(O)c1ccccc1-c1ccc2[nH]c(/C=C/c3ccc(C(F)(F)F)cc3)nc2c1,male human,plasma,30 mg,"single dose, fasted",3.03
Cn1cc(-c2ccc(S(=O)(=O)[C@@H]3C[C@@H](C(=O)NC4(C#N)CC4)N(C(=O)C4(C(F)(F)F)CC4)C3)c(C(F)(F)F)c2)cn1,human,plasma,600 mg,"single dose, fasted, healthy volunteers",3.5
COc1ccc([C@@H]2CN(C(=O)[C@@H](O)CO)C[C@@]2(C)[C@@H](C)O)cc1OC1CN(c2ccc(C)cn2)C1,human,plasma,10 mg,"single dose, healthy volunteers",2
NS(=O)(=O)NCCNc1nonc1C(=NO)Nc1ccc(F)c(Br)c1,human,plasma,700 mg,"multiple doses, twice daily, steady state, patients",3
